“And” between values parts separate entries of the source, which are not always exact repeats. Equal values may be shown once. Non-standard residues stand in square brackets, D forms with d. Residues, ends and D or L forms follow the SMILES beside them.
System: U2OS
Test: Multiplex assay against U2OS
Type: toxicity, cell-based
Conditions: human
Method in brief: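 Values for tubulin, mitochondrial-mass and membrane-permeability phenotypes are per cents of cells with healthy nuclei. These cells were identified by CellPathfinder machine-learning gating of live cells that had been stained at seeding with Hoechst33342, BioTracker Green Microtubule Cytoskeleton Dye, MitoTracker Red and Annexin V Alexa Fluor 680 and imaged on a CQ1 microscope at 37°C and 5% CO2 after compound addition. The gating first set Hoechst high-intensity objects apart from normal cells, then split normal cells into healthy, pyknosed or fragmented nuclei, and pyknosed cells into mitotic or apoptotic.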

[1] = 12 h, 1 µM, compound concentration 1 uM
[2] = 12 h, 10 µM, compound concentration 10 uM
[3] = 24 h, 1 µM, compound concentration 1 uM
[4] = 24 h, 10 µM, compound concentration 10 uM
[5] = 48 h, 1 µM, compound concentration 1 uM
[6] = 48 h, 10 µM, compound concentration 10 uM

SMILES: Cc1noc(C)c1-c1cnc2c(-c3ccc(C(=O)O)cc3)cn([C@@H](C)c3ccccn3)c2c1 [PLX-51107]
- Population Apoptotic (%) [1]: 28.33% and 48.15%
- Population Fragmented Nuclei (%) [1]: 2.1% and 1.04%
- Population Healthy Nuclei (%) [1]: 85.32% and 84.97%
- Population Hoechst High Intensity Objects (%) [1]: 0%
- Population Membrane Permeable-Phenotype (%) [1]: 0.25% and 4.88%
- Population Mitochondria Different-Phenotype (%) [1]: 0% and 5.49%
- Population Mitotic Cells (%) [1]: 71.67% and 51.85%
- Population Normal (%) [1]: 100%
- Population Pyknosed Nuclei (%) [1]: 12.58% and 13.99%
- Population Tubulin-Different-Phenotype (%) [1]: 0.74% and 3.05%
- Total Cell Count [1]: 477 and 193
- Population Apoptotic (%) [2]: 30.77% and 33.33%
- Population Fragmented Nuclei (%) [2]: 2.92% and 1.9%
- Population Healthy Nuclei (%) [2]: 82.47% and 82.91%
- Population Hoechst High Intensity Objects (%) [2]: 0%
- Population Membrane Permeable-Phenotype (%) [2]: 1.36% and 3.05%
- Population Mitochondria Different-Phenotype (%) [2]: 0.27% and 7.63%
- Population Mitotic Cells (%) [2]: 69.23% and 66.67%
- Population Normal (%) [2]: 100%
- Population Pyknosed Nuclei (%) [2]: 14.61% and 15.19%
- Population Tubulin-Different-Phenotype (%) [2]: 1.36% and 1.53%
- Total Cell Count [2]: 445 and 158
- Population Apoptotic (%) [3]: 32.76% and 59.26%
- Population Fragmented Nuclei (%) [3]: 3.22% and 5.11%
- Population Healthy Nuclei (%) [3]: 87.88% and 85.04%
- Population Hoechst High Intensity Objects (%) [3]: 0%
- Population Membrane Permeable-Phenotype (%) [3]: 0.52% and 4.29%
- Population Mitochondria Different-Phenotype (%) [3]: 0.35% and 3.86%
- Population Mitotic Cells (%) [3]: 67.24% and 40.74%
- Population Normal (%) [3]: 100%
- Population Pyknosed Nuclei (%) [3]: 8.9% and 9.85%
- Population Tubulin-Different-Phenotype (%) [3]: 0.52% and 2.15%
- Total Cell Count [3]: 652 and 274
- Population Apoptotic (%) [4]: 43.37% and 43.48%
- Population Fragmented Nuclei (%) [4]: 5.51% and 6.04%
- Population Healthy Nuclei (%) [4]: 79.23% and 81.32%
- Population Hoechst High Intensity Objects (%) [4]: 0%
- Population Membrane Permeable-Phenotype (%) [4]: 0.93% and 2.7%
- Population Mitochondria Different-Phenotype (%) [4]: 0% and 4.73%
- Population Mitotic Cells (%) [4]: 56.63% and 56.52%
- Population Normal (%) [4]: 100%
- Population Pyknosed Nuclei (%) [4]: 15.26% and 12.64%
- Population Tubulin-Different-Phenotype (%) [4]: 0.46% and 0.68%
- Total Cell Count [4]: 544 and 182
- Population Apoptotic (%) [5]: 51.49% and 72.73%
- Population Fragmented Nuclei (%) [5]: 10.29% and 4.03%
- Population Healthy Nuclei (%) [5]: 80.83% and 86.62%
- Population Hoechst High Intensity Objects (%) [5]: 0%
- Population Membrane Permeable-Phenotype (%) [5]: 0.44% and 2.21%
- Population Mitochondria Different-Phenotype (%) [5]: 0.11% and 1.47%
- Population Mitotic Cells (%) [5]: 48.51% and 27.27%
- Population Normal (%) [5]: 100%
- Population Pyknosed Nuclei (%) [5]: 8.88% and 9.34%
- Population Tubulin-Different-Phenotype (%) [5]: 0.44% and 1.47%
- Total Cell Count [5]: 1137 and 471
- Population Apoptotic (%) [6]: 58.54% and 60.87%
- Population Fragmented Nuclei (%) [6]: 17.75% and 9.91%
- Population Healthy Nuclei (%) [6]: 65.96% and 70.26%
- Population Hoechst High Intensity Objects (%) [6]: 0%
- Population Membrane Permeable-Phenotype (%) [6]: 0.6% and 1.84%
- Population Mitochondria Different-Phenotype (%) [6]: 0% and 2.45%
- Population Mitotic Cells (%) [6]: 41.46% and 39.13%
- Population Normal (%) [6]: 100%
- Population Pyknosed Nuclei (%) [6]: 16.29% and 19.83%
- Population Tubulin-Different-Phenotype (%) [6]: 1.2% and 0.61%

SMILES: Cl.c1ccc2c(c1)CCC[C@H]2Nc1nc2ccccc2[nH]1
- Population Apoptotic (%) [1]: 51.52% and 50%
- Population Fragmented Nuclei (%) [1]: 1.35% and 1.11%
- Population Healthy Nuclei (%) [1]: 89.73% and 86.67%
- Population Hoechst High Intensity Objects (%) [1]: 0%
- Population Membrane Permeable-Phenotype (%) [1]: 0.9% and 4.49%
- Population Mitochondria Different-Phenotype (%) [1]: 0% and 8.33%
- Population Mitotic Cells (%) [1]: 48.48% and 50%
- Population Normal (%) [1]: 100%
- Population Pyknosed Nuclei (%) [1]: 8.92% and 12.22%
- Population Tubulin-Different-Phenotype (%) [1]: 0.9% and 0.64%
- Total Cell Count [1]: 370 and 180
- Population Apoptotic (%) [2]: 34.15% and 18.18%
- Population Fragmented Nuclei (%) [2]: 1.73% and 1.16%
- Population Healthy Nuclei (%) [2]: 88.15% and 86.13%
- Population Hoechst High Intensity Objects (%) [2]: 0%
- Population Membrane Permeable-Phenotype (%) [2]: 1.96% and 2.01%
- Population Mitotic Cells (%) [2]: 65.85% and 81.82%
- Population Normal (%) [2]: 100%
- Population Pyknosed Nuclei (%) [2]: 10.12% and 12.72%
- Population Tubulin-Different-Phenotype (%) [2]: 1.96% and 2.01%
- Total Cell Count [2]: 405 and 173
- Population Apoptotic (%) [3]: 36.36% and 51.52%
- Population Fragmented Nuclei (%) [3]: 1.17% and 2.47%
- Population Healthy Nuclei (%) [3]: 92.41% and 83.95%
- Population Hoechst High Intensity Objects (%) [3]: 0.19% and 0%
- Population Membrane Permeable-Phenotype (%) [3]: 0.42% and 2.94%
- Population Mitochondria Different-Phenotype (%) [3]: 0.21% and 7.35%
- Population Mitotic Cells (%) [3]: 63.64% and 48.48%
- Population Normal (%) [3]: 99.81% and 100%
- Population Pyknosed Nuclei (%) [3]: 6.42% and 13.58%
- Population Tubulin-Different-Phenotype (%) [3]: 0.21% and 1.47%
- Total Cell Count [3]: 515 and 243
- Population Apoptotic (%) [4]: 40% and 51.85%
- Population Fragmented Nuclei (%) [4]: 2.23% and 2.74%
- Population Healthy Nuclei (%) [4]: 89.41% and 84.93%
- Population Hoechst High Intensity Objects (%) [4]: 0%
- Population Membrane Permeable-Phenotype (%) [4]: 1.87% and 2.69%
- Population Mitochondria Different-Phenotype (%) [4]: 0.42% and 8.06%
- Population Mitotic Cells (%) [4]: 60% and 48.15%
- Population Normal (%) [4]: 100%
- Population Pyknosed Nuclei (%) [4]: 8.36% and 12.33%
- Population Tubulin-Different-Phenotype (%) [4]: 1.87% and 1.08%
- Total Cell Count [4]: 538 and 219
- Population Apoptotic (%) [5]: 36.59% and 47.06%
- Population Fragmented Nuclei (%) [5]: 3.12% and 2.18%
- Population Healthy Nuclei (%) [5]: 88.61% and 85.44%
- Population Hoechst High Intensity Objects (%) [5]: 0%
- Population Membrane Permeable-Phenotype (%) [5]: 0.46% and 2.27%
- Population Mitochondria Different-Phenotype (%) [5]: 0.11% and 6.25%
- Population Mitotic Cells (%) [5]: 63.41% and 52.94%
- Population Normal (%) [5]: 100%
- Population Pyknosed Nuclei (%) [5]: 8.27% and 12.38%
- Population Tubulin-Different-Phenotype (%) [5]: 0.57% and 0.85%
- Total Cell Count [5]: 992 and 412
- Population Apoptotic (%) [6]: 41.57% and 48.08%
- Population Fragmented Nuclei (%) [6]: 2.25% and 2.98%
- Population Healthy Nuclei (%) [6]: 88.65% and 82.93%
- Population Hoechst High Intensity Objects (%) [6]: 0% and 0.27%
- Population Membrane Permeable-Phenotype (%) [6]: 1.5% and 3.92%
- Population Mitochondria Different-Phenotype (%) [6]: 0% and 3.92%
- Population Mitotic Cells (%) [6]: 58.43% and 51.92%
- Population Normal (%) [6]: 100% and 99.73%
- Population Pyknosed Nuclei (%) [6]: 9.1% and 14.09%
- Population Tubulin-Different-Phenotype (%) [6]: 1.5% and 2.61%
- Total Cell Count [6]: 978 and 370

SMILES: CC(C)C[C@@H]1NC(=O)[C@@H](C(C)C)NC(=O)[C@@H]2CCCN2C(=O)[C@@H](CC(=O)O)NC(=O)[C@@H](Cc2c[nH]c3ccccc23)NC1=O [BQ-123] (cyclo(L[dW][dD]P[dV]))
- Population Apoptotic (%) [1]: 77% and 83%
- Population Fragmented Nuclei (%) [1]: 20% and 19%
- Population Healthy Nuclei (%) [1]: 69% and 75%
- Population Hoechst High Intensity Objects (%) [1]: 0% and 2%
- Population Membrane Permeable-Phenotype (%) [1]: 1% and 2%
- Population Mitochondria Different-Phenotype (%) [1]: 1% and 0%
- Population Mitotic Cells (%) [1]: 22% and 16%
- Population Normal (%) [1]: 99% and 97%
- Population Pyknosed Nuclei (%) [1]: 9% and 5%
- Population Tubulin-Different-Phenotype (%) [1]: 0% and 8%
- Total Cell Count [1]: 228 and 118
- Population Apoptotic (%) [2]: 78% and 75%
- Population Fragmented Nuclei (%) [2]: 29% and 25%
- Population Healthy Nuclei (%) [2]: 65% and 70%
- Population Hoechst High Intensity Objects (%) [2]: 2%
- Population Membrane Permeable-Phenotype (%) [2]: 8% and 7%
- Population Mitochondria Different-Phenotype (%) [2]: 1% and 4%
- Population Mitotic Cells (%) [2]: 21% and 25%
- Population Normal (%) [2]: 97%
- Population Pyknosed Nuclei (%) [2]: 4%
- Population Tubulin-Different-Phenotype (%) [2]: 3% and 2%
- Total Cell Count [2]: 294 and 99
- Population Apoptotic (%) [3]: 69% and 85%
- Population Fragmented Nuclei (%) [3]: 16% and 11%
- Population Healthy Nuclei (%) [3]: 75% and 77%
- Population Hoechst High Intensity Objects (%) [3]: 0%
- Population Membrane Permeable-Phenotype (%) [3]: 2% and 6%
- Population Mitochondria Different-Phenotype (%) [3]: 1% and 0%
- Population Mitotic Cells (%) [3]: 30% and 14%
- Population Normal (%) [3]: 99%
- Population Pyknosed Nuclei (%) [3]: 8% and 10%
- Population Tubulin-Different-Phenotype (%) [3]: 1% and 3%
- Total Cell Count [3]: 279 and 137
- Population Apoptotic (%) [4]: 92% and 100%
- Population Fragmented Nuclei (%) [4]: 24%
- Population Healthy Nuclei (%) [4]: 67% and 74%
- Population Hoechst High Intensity Objects (%) [4]: 2% and 0%
- Population Membrane Permeable-Phenotype (%) [4]: 8% and 6%
- Population Mitochondria Different-Phenotype (%) [4]: 2% and 8%
- Population Mitotic Cells (%) [4]: 8% and 0%
- Population Normal (%) [4]: 97% and 99%
- Population Pyknosed Nuclei (%) [4]: 7% and 1%
- Population Tubulin-Different-Phenotype (%) [4]: 4%
- Total Cell Count [4]: 338 and 113
- Population Apoptotic (%) [5]: 77% and 100%
- Population Fragmented Nuclei (%) [5]: 14% and 18%
- Population Healthy Nuclei (%) [5]: 79% and 70%
- Population Hoechst High Intensity Objects (%) [5]: 1%
- Population Membrane Permeable-Phenotype (%) [5]: 3%
- Population Mitochondria Different-Phenotype (%) [5]: 1% and 3%
- Population Mitotic Cells (%) [5]: 22% and 0%
- Population Normal (%) [5]: 98%
- Population Pyknosed Nuclei (%) [5]: 5% and 10%
- Population Tubulin-Different-Phenotype (%) [5]: 3% and 2%
- Total Cell Count [5]: 407 and 226
- Population Apoptotic (%) [6]: 94% and 81%
- Population Fragmented Nuclei (%) [6]: 19% and 20%
- Population Healthy Nuclei (%) [6]: 70% and 66%
- Population Hoechst High Intensity Objects (%) [6]: 1%
- Population Membrane Permeable-Phenotype (%) [6]: 5%
- Population Mitochondria Different-Phenotype (%) [6]: 2% and 6%
- Population Normal (%) [6]: 98%
- Population Pyknosed Nuclei (%) [6]: 9% and 12%
- Population Tubulin-Different-Phenotype (%) [6]: 3% and 2%

Source: ChEMBL document CHEMBL5724801, “EUbOPEN Chemogenomics Library - Multiplex” (2024)
